Key:
[1] = system: Rattus norvegicus; assay: Neurite length after administration (0.1 uM) in rat cortical neurons; type: functional
How it was run: (§1)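 E18 Sprague-Dawley rat fetal cortical neurons were plated at 5000 cells/cm² on poly-L-lysine in DMEM with 10% FBS and penicillin/streptomycin for 24 h. They were then switched to serum-free Neurobasal with 2% B27 containing the sample, with 0.5% ethanol as vehicle control. Cells were fixed in PFA and stained with anti-MAP2 (1:1000, overnight, 4 °C) and peroxidase/DAB. Primary process length was averaged over 100 random neurons.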

[2] = system: Rattus norvegicus; assay: Neurite length after administration (1 uM) in rat cortical neurons; type: functional; how it was run: as §1

SMILES	Activity [1] [µm]	Activity [2] [µm]
C=CCc1ccc(O)c(-c2ccc(O)c(CC=C)c2)c1 [HONOKIOL]	139	142
C=CCc1cc(-c2cc(CCC)ccc2O)ccc1O	103	120
C=CCc1ccc(O)c(-c2ccc(OC)c(CC=C)c2)c1 [METHYLHONOKIOL]	113	114
C=CCc1ccc(OC)c(-c2ccc(O)c(CC=C)c2)c1	133	123
CCCc1ccc(O)c(-c2ccc(O)c(CCC)c2)c1	101	102
C=CCc1ccc(O)c(-c2ccc(O)c(CCC)c2)c1	128	150
C=CCc1ccc(OC)c(-c2ccc(OC)c(CC=C)c2)c1	112	111

Reference: ChEMBL document CHEMBL1146744, “Efficient synthesis and structure-activity relationship of honokiol, a neurotrophic biphenyl-type neolignan” (2004)
